# Source: PubChem BioAssay
# The source made the active and inactive calls.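 How the source made its calls: active means duplicate-averaged activation above buffer control mean plus 5 SD of those controls; inactive means the rest.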
# Assay: nonspecific flux increase, KCNQ1-free cells – parental CHO cells, counter-screen for KCNQ1 potentiator project (AID 493006);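 on activation: fluorescence ratio of max minus min over baseline after K+ and Tl+ depolarization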
# Conditions: parental CHO-K1 cells, FluxOR thallium flux, at 10 µM; active compounds read high
# Summary of the method: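 Assay system: parental CHO-K1 cells lacking KCNQ1, loaded with FluxOR thallium dye; timing: dye 90 min RT, compound 20 min RT; signal: kinetic thallium-flux fluorescence; repeats: duplicate wells per compound, percent values averaged; benchmarks: buffer and R-L3 controls; reagent: Potassium/thallium depolarization pulse; read-out: fluorescence change ratio scaled 0% buffer, 100% R-L3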
Compound,activation,outcome
O=C(O)CCSc1ncnc2sc(-c3ccccc3)cc12,180% (active),
CC1(N2CCCCC2)CC2(O)C(=[N+]1[O-])CCC/C2=N\O (stereo not given),,inactive
CCc1ccc(S(=O)(=O)Nc2cc3c(cc2N2CCCCC2)n(C)c(=O)c(=O)n3C)cc1,,inactive
CN(Cc1nccs1)C(=O)c1ccc(OC2CCN(Cc3ccccn3)CC2)cc1,,inactive
COc1ccc(C(=O)NC(=S)NNC(=O)c2ccc3ccccc3n2)cc1,,inactive
Cc1cc(Cl)n2nc(C)c(-c3ccc(Cl)cc3)c2n1,216% (active),
O=C1CN(S(=O)(=O)c2ccccc2)CC(=O)N1CCc1ccccc1,,inactive
CC(=O)N1N=C(N)SC12CCCC2,,inactive
C=CCn1c(=S)[nH]c2scc(-c3cccs3)c2c1=O,620% (active),
Cc1[nH]n(C(N)=S)c(=O)c1N=Nc1ccc2ccccc2c1,150% (active),
O=[N+]([O-])c1cc(C(F)(F)F)ccc1Oc1cccnc1[N+](=O)[O-],,inactive
Cc1ncc(CN2CCC(CO)(CCc3ccccc3)CC2)s1,,inactive
CC(=O)Nc1ccc(S(=O)(=O)N2CCC(C(=O)O)CC2)cc1,,inactive
O=C1CCC(c2ccc(-n3ccnc3)cc2)=NN1,,inactive
O=C(CNc1ccc2c(c1)OCO2)N/N=C\c1cn(Cc2ccccc2)c2ccccc12,,inactive
Cc1cc(C)cc(-n2ccnc2SCC(=O)Nc2nccs2)c1,,inactive
CCOc1ccc(C(=O)C(CCC(CN(C)C)C(=O)c2ccc(OCC)cc2)CN(C)C)cc1 (stereo not given),,inactive
CCOC(=O)c1cnc2c(C)c(Cl)ccc2c1N1CCN(CC)CC1,,inactive
COc1cc(OC)cc(C(=O)NC(=S)N(Cc2ccccc2)C(C)C)c1,294% (active),
O=P(CCCCCCCCCP(=O)(c1ccccc1)c1ccccc1)(c1ccccc1)c1ccccc1,256% (active),

Compound,activation,outcome
COc1ccc2c(c1)cc(C)c1nnc(SCC(=O)N3CCN(C(=O)c4ccco4)CC3)n12,,inactive
O=C(CNC(=O)c1ccccc1)NCc1ccc(Cl)cc1,,inactive
CSC(=S)N/N=C(\C)c1ccccc1,246% (active),
Cc1nonc1NC(=O)OC1CCCCC1,,inactive
CCOc1ccc(CN(CCC#N)C(=S)NC(=O)c2ccccc2)cc1,149% (active),
CCCN1CCC(NC(=S)Nc2cccc(Cl)c2Cl)CC1,,inactive
COc1ccc(NC(=O)/C(=C/c2ccc(OC(C)=O)c(OC)c2)NC(C)=O)cc1,,inactive
COCCN(C(=O)COC(=O)/C=C/c1cccs1)c1c(N)n(Cc2ccccc2)c(=O)[nH]c1=O,,inactive
Cc1cccc(NC(=O)C(=O)NNC(=O)c2ccc(C(C)(C)C)cc2)c1,485% (active),
COc1ccc(NC(=S)NC(=O)c2ccccc2Cl)cc1,,inactive
Cc1csc(NC(=S)NC(=O)c2ccccc2)n1,,inactive
CCN(CC)CCn1c(OC)cc(=O)[nH]c1=O,,inactive
Cc1cc(NC(=O)CSc2cn(CCNC(=O)c3ccc(F)cc3)c3ccccc23)no1,,inactive
Cc1ccc(OCc2n[nH]c(=S)n2-c2ccc(Br)cc2)cc1,,inactive
CCN1C(=O)/C(=C\C(=O)c2cccs2)c2cc(Br)ccc21,,inactive
CCOc1ccc(-n2cc(C(=O)Nc3cccc(C)n3)c3cc(OC)c(OC)cc3c2=O)cc1,,inactive
C=CCNC(=S)Nc1sc2c(c1C(=O)OCC)CC(C(C)C)OC2 (stereo not given),268% (active),
CC(=O)c1c(C)[nH]c(C(=O)Nc2cccc(C(F)(F)F)c2)c1C,,inactive
Cc1nn(CCc2nn[nH]n2)c2nc(-c3ccc(C4CCCCC4)cc3)cc(C(F)(F)F)c12,296% (active),
CCCCC(Nc1ncnc2ccccc12)C(=O)O (stereo not given),,inactive
